Source: PubChem (several laboratories)
Sampled rows, rich in hits. Any-hit rate of the full collection: about 1.3%.
Hep lipid drop: hepatic lipid droplet formation modulation. inhibition, % at 6.5 µM. AID 1656. 0.4% of 240,000 active. AML12 mouse hepatocytes, oleate lipid droplets, BODIPY imaging;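 active = lipid droplet intensity inhibited by at least 50%, with more than 500 cells counted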
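Material – AML12 mouse liver cells · Also added – oleate loading, 100 µM · Compound dosing – 6.5 µM single-point dosing · Times – overnight treatment with compound plus oleate · Measured by – fluorescence imaging, 20x objective, two fields per well · Read-out – percent inhibition of filter-corrected integrated lipid droplet intensity per well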
NS3 helicase inh: HCV NS3 helicase inhibition; 0.56% of 290,000 active; inhibition, % at 10.9 µM; NS3 helicase DNA unwinding, Cy5 molecular beacon fluorescence;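 active = inhibition above the mean of all tested compounds plus 3 SD, set per campaign, cut at about 35% in these data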;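 also: 0% = DMSO wells and 100% = thioflavine S control wells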
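System: Hepatitis C virus NS3 helicase domain fragment enzyme | Reagent: Annealed dual-labelled DNA beacon duplex, ATP-started | Compound dosing: 10.9 µM single point, 0.8% DMSO | Incubation: 1 h reaction at 25 °C, ATP-initiated | Technique: Cy5 fluorescence | Evaluation: Percent inhibition from t60/t0 fluorescence ratio | Benchmarks: Low DMSO, high thioflavine S at 110 µM | Replication: Singlicate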
HCV core dimer: HCV core protein dimerization inhibition. TR-FRET GST/Flag-core106 dimerization, 1536-well. inhibition, % at 5 µM. 0.33% of 300,000 active. AID 1899;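 active = inhibition above the mean of all tested compounds plus 3 SD, set per screening campaign, cut at about 45% in these data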
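System: GST-tagged and Flag-tagged HCV core protein residues 1-106 / Input: core106 proteins, GST 13.5 nM and Flag 17 nM / Buffer or medium: KF-containing HEPES buffer, pH 7.45, DTT, CHAPS, BSA / Probe or stimulus: Eu-anti-GST and XL665-anti-Flag labelled anti-tag antibodies / Schedule: 4 h, 22.5 °C incubation / Technique: TR-FRET 671 and 617 nm emission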
Tb MetRS inh: Trypanosoma brucei MetRS inhibition; purified T. brucei MetRS, ATP depletion, Kinase-Glo luminescence; inhibition, % at 11.9 µM; 0.4% of 360,000 active;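 active = inhibition above a per-plate cutoff of the control wells' mean inhibition plus 3 SD, cut at about 5.5% in these data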;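 also: 0% = DMSO wells median and 100% = median of wells with control inhibitor compound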
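Test system – parasite MetRS enzyme · Reagent – substrates ATP, L-methionine and bulk Escherichia coli tRNA · Doses – 11.9 µM compound single dose, 0.9% DMSO · Times – 15 min enzyme-compound preincubation, 2 h reaction, 10 min detection, 25 °C · Signal – Kinase-Glo luminescence, ATP depletion format · Controls – DMSO-only wells as low control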
NS3 helicase cf: HCV NS3 helicase inhibition, confirmation assay. inhibition, % at 10.9 µM. NS3 helicase DNA unwinding, Cy5 molecular beacon fluorescence. 31% of 1,600 active. shares compounds with NS3 helicase inh;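 active = inhibition above the mean of all tested compounds plus 3 SD, cutoff set per campaign, cut at about 36% in these data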
FID counter trip: intercalator displacement, NS3 helicase counter-screen | AID 1945 | shares compounds with NS3 helicase inh | inhibition, % at 7.9 µM | DNA fluorescent intercalator displacement, fluorescence | 4% of 1,600 active; in the data active = inhibition above about 37%;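 also: 0% = vehicle and 100% = reference compound; higher means more displacement of ethidium bromide from the DNA hairpin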
FID counter DR: DNA intercalator displacement in dose response; shares compounds with NS3 helicase inh; fluorescent intercalator displacement from DNA, fluorescence; IC50, µM; 120 tested, under 10 active; AID 2172; call rule not given here
The depositor's hits bear a star; . = no result shown.

SMILES	Hep lipid drop	NS3 helicase inh	HCV core dimer	Tb MetRS inh	NS3 helicase cf	FID counter trip	others
C=CCN=c1scc(-c2ccco2)n1/N=C/c1ccc(O)c(O)c1O	0	40*	6	0	-2	14
O=C1NC(=S)S/C1=C\c1ccc(SCc2ccco2)o1	15	76*	-10	1	81*	31
Cn1nnnc1SCc1nc2scc(-c3ccc(Cl)cc3)c2c(=O)[nH]1	-8	42*	28	0	-17	1
O=[N+]([O-])c1c(Nc2ccccc2O)cc(Cl)c2nonc12	-8	38*	.	-1	-23	17
COc1ccc(C(=O)NCCc2ccccc2)cc1[N+](=O)[O-]	-3	13	0	0	.	.
COc1ccc(CNC(=O)COC(=O)CCCOc2ccc(Cl)cc2Cl)cc1	0	0	-8	0	.	.
CCNC(=S)Nc1cccc(S(=O)(=O)Nc2ccccc2OC)c1	-32	-9	-5	-1	.	.
NS(=O)(=O)c1cc(C(=O)NC2CCSc3ccccc32)ccc1Cl (stereo not drawn)	-1	84*	32	0	74*	2
Cc1cccc(N2C(=O)C(O)=C(C(=O)c3cccs3)C2c2ccc(C(C)C)cc2)n1 (stereo not drawn)	1	55*	20	0	78*	-10	FID counter DR=>79
Oc1c(Br)cc(Br)cc1/C=N/NC(=S)N[C@H]1CC2C=CC1C2 (stereo partly drawn)	-3	37*	1	2	59*	15	FID counter DR=>79
CCC1C/C(=C/c2ccco2)C(=O)/C(=C/c2ccco2)C1 (stereo not drawn)	4	46*	24	.	77*	12
CCCC(NC(=O)COc1cc2c(c3oc(=O)c(C)c(C)c13)CCC(C)(C)O2)C(=O)O (stereo not drawn)	-3	55*	-2	0	0	-2
Nc1c(C(=O)Nc2ccc(F)cc2)sc2nc(-c3ccco3)ccc12	.	41*	40	0	-6	10
CCC(C)NCCOCCOc1ccc(Cl)cc1Br (stereo not drawn)	2	-6	-5	2	.	.
Cc1cc(O)c2c(C)c(CC(=O)N3CCN(C(=O)C4COc5ccccc5O4)CC3)c(=O)oc2c1 (stereo not drawn)	-17	46*	-8	-1	-5	-30
Cc1ccc(-c2nc3c(Cl)cc(Cl)cc3c(=O)n2O)cc1	-2	36*	2	-1	62*	-3
Cc1c2ccccc2nc2c(F)c(NC(C)C)c(F)c(F)c12	-5	44*	8	0	-3	4
COc1ccc2cc(-c3cc(C(=O)O)c4ccccc4n3)ccc2c1	.	40*	11	-2	45*	-6
COc1ccc(NC(=O)c2c(NC(=O)CCC(=O)O)sc(-c3ccccc3)c2C)cc1	-3	37*	-2	0	53*	-9
Cc1noc(C)c1NC(=O)N(C)C[C@H]1Oc2c(NS(=O)(=O)c3cn(C)cn3)cccc2C(=O)N([C@H](C)CO)C[C@@H]1C	.	.	.	0	.	.
CCCCCC(=O)N/N=C/c1ccc([N+](=O)[O-])o1	-8	39*	1	0	-10	2
Nn1cc(-c2ccccc2)nc1SCC(=O)NCCc1ccccc1	5	5	-1	-1	.	.
O=c1[nH]c(CSc2ncnc3sccc23)nc2cc(C(F)(F)F)ccc12	-4	3	10	1	.	.
O=C1Nc2ccccc2C12NCCc1c2[nH]c2ccccc12 (stereo not drawn)	-7	-3	-1	-1	.	.
O=C(N/N=C/c1cc(Cl)c(O)c(Cl)c1)c1cc2c(ccc3ccccc32)o1	-4	45*	2	0	53*	-6	FID counter DR=>79
SMILES	Hep lipid drop	NS3 helicase inh	HCV core dimer	Tb MetRS inh	NS3 helicase cf	FID counter trip	others
CC/C(=N\NC(=O)c1ccc(N(C)C)cc1)c1ccccc1	0	-1	-11	0	.	.
O=C(NCC(c1cccs1)N1CCOCC1)c1cc(S(=O)(=O)N2CCOCC2)ccc1F (stereo not drawn)	.	.	-5	0	.	.
CC1=CC2=NC(=O)/C(=C/c3coc4ccc(Cl)cc4c3=O)C(=N)N2O1	6	42*	7	0	-20	5
O=C(CCC(=O)NCc1ccccc1)NCc1ccccc1	.	48*	-10	-1	-11	-3
C=CCSc1nc2c(cnn2-c2ccccc2)c(=O)n1N	-8	3	0	0	.	.
O=C(O)CCNc1ccc(NCCC(=O)O)c2c1C(=O)c1ccccc1C2=O	-12	60*	-126	-3	35	4
O=S(=O)(O)c1cccc2c(N=Nc3ccc(O)c4ncccc34)cccc12	-50	84*	-16	0	77*	9
Cc1cccc(NC(=O)CCC(=O)OCc2ccc(Br)cc2)c1	8	-9	-4	0	.	.
CC(=O)Nc1ccc(NC(=O)C(C)c2cccc(C(=O)c3ccccc3)c2)cc1 (stereo not drawn)	8	-2	6	0	.	.
O=C(O)/C=C/C(=O)Nc1ccc(N2CCOCC2)nc1N1CCOCC1	9	7	1	0	.	.
CC1=NN(c2cccc(C(=O)O)c2)C(=O)/C1=C\C=C\c1ccco1	-4	42*	39	-2	76*	4
O=C(/C=C\c1ccc(-c2ccccc2)o1)c1ccccc1	1	40*	22	-2	17	53*
CCOC(=O)c1ccc(NC(=O)CCOc2ccccc2)cc1	21	-1	-1	-1	.	.
Cc1ccc(C)c(C(O)c2ncc(-c3cccc(F)c3)[nH]2)c1 (stereo not drawn)	.	.	.	0	.	.
CCCCCCN1C[C@@H](n2cc(COC(=O)c3ccccc3)nn2)[C@H](O)C[C@@H]1c1ccc(Cl)cc1	.	.	.	-1	.	.
O=C1NN(c2ccccc2)C(=O)/C1=C\c1ccccc1	2	49*	.	2	-28	13
COCCCN(C(=O)c1cc2c(s1)CCCCC2)c1c(N)n(Cc2ccccc2)c(=O)[nH]c1=O	.	.	5	-1	.	.
C/C(=N\NC(N)=O)c1ccc(-n2ccnc2)cc1	2	-5	5	0	.	.
Cc1ccccc1N1C(S)=C(C#N)C(=O)NC1c1cccs1 (stereo not drawn)	8	67*	11	1	-7	2
O=C(NC(=S)Nc1ccc(-c2ccc(CO)o2)cc1)c1cccs1	-13	37*	51*	1	40*	13
COc1cccc(S(=O)(=O)N2C[C@H](O)COC[C@H]3O[C@@H](CC(=O)N4CCN(C)CC4)CC[C@@H]32)c1	.	.	.	-1	.	.
COCCn1c(=O)[nH]c(=O)c2c1nc(-c1ccc(-c3ccc(Cl)cc3[N+](=O)[O-])o1)n2Cc1ccccc1	26	36*	55*	1	-6	-38
COc1ccc(CCC(=O)NNC(=O)c2ccccn2)cc1OC	.	.	.	0	.	.
